# Assay results of several laboratories.
# Protocols differ between the studies behind these lines.
# Target: Myosin-IIIb (MYO3B, Homo sapiens, UniProt Q8WXR4)
# Residues used in one study (Q8WXR4 1-1341): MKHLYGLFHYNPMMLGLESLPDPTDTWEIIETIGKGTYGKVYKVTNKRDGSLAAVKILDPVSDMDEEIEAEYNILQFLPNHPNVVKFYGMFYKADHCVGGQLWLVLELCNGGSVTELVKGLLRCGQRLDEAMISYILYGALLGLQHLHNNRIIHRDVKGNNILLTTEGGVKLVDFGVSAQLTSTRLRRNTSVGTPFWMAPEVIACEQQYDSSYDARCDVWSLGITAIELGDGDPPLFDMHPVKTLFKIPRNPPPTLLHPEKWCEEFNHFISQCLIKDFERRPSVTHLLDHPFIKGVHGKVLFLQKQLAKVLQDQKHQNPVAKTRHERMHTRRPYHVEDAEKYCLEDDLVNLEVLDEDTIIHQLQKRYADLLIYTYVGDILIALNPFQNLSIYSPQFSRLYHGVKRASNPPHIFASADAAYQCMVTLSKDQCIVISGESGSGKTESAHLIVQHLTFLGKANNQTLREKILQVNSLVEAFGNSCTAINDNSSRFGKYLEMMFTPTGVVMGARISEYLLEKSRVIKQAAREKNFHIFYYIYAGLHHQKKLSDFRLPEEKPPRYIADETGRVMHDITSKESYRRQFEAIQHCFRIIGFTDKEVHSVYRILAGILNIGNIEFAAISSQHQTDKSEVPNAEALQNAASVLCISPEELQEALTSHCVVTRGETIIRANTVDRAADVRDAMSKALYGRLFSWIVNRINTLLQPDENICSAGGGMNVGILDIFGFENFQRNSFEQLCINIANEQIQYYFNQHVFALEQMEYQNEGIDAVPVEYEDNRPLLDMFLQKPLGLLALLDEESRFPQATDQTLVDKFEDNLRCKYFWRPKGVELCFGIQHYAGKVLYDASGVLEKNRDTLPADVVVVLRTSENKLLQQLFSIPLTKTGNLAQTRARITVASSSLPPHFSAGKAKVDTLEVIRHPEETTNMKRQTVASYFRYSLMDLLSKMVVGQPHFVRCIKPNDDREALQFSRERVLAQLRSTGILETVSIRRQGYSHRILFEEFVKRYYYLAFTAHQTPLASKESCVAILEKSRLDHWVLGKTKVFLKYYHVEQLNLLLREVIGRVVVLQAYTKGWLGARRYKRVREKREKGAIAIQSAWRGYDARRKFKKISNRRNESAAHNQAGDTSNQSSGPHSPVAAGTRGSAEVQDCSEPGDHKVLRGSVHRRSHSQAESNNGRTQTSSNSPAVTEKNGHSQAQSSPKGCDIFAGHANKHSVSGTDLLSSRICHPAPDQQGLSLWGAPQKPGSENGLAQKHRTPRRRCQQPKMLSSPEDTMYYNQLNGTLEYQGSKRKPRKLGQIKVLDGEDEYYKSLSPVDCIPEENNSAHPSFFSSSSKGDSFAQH
SMILES,test,setting,measurement,value
C[S+]([O-])c1ccc(-c2nc(-c3ccncc3)c(-c3ccc(F)cc3)[nH]2)cc1 (centres unmarked),cell-free assay,0.5 µM,remaining signal,104%
Cc1ccc(C(=O)Nc2ccc(CN3CCN(C)CC3)c(C(F)(F)F)c2)cc1C#Cc1cnc2cccnn12,enzyme activity,23.5 nM,remaining activity,79%
CCN(CC)CCNC(=O)c1c(C)[nH]c(/C=C2\C(=O)Nc3ccc(Cl)cc32)c1C,"enzyme activity, inhibitor",0.5 µM,remaining activity,41.3%
CN1CC(Oc2cnc(C#N)cc2-c2ccn3nc(NC(=O)C4CC4)cc3c2)C1,"enzyme activity, inhibitor",1 µM,inhibition,-2%
O=C(Nc1cnn(-c2csc(C(=O)NC3COC3)c2)c1)Nc1ccccc1Cl,"enzyme activity, inhibitor",5 µM,remaining activity,128%
Nc1ncnc2occ(-c3ccc(NC(=O)Nc4cc(C(F)(F)F)ccc4F)cc3)c12,cell-free assay,20 µM,remaining signal,25%
Cc1sc(C(=O)NC2COC2)cc1-n1cc(NC(=O)Nc2c(F)cccc2Cl)cn1,"enzyme activity, inhibitor",10 µM,remaining activity,73.5%
Cn1nc(C(=O)NCc2ccc(C(=O)O)cc2)cc1-c1ccc2[nH]ccc2c1,"binding, competition with immobilised ligand",0.1 µM,remaining binding,100%
O=C(O)c1ccc2c3c1cccc3c(=O)n1c3ccccc3nc21,"enzyme activity, inhibitor",0.5 µM,remaining activity,96.7%
CN1CCN(C(=O)c2ccc3cc(CCNc4ccnc5ccc(C#N)cc45)ccc3c2)CC1,"binding, competition with immobilised ligand",2 µM,inhibition,> 35%
CCC(=N\O)/C(C)=C/c1ccc(F)cc1,"binding, competition with immobilised ligand",1 µM,remaining binding,100%
CC(C)(O)[C@H]1CC[C@H](Nc2ccc3ncc(-c4cccc(C(F)(F)F)c4)n3n2)CC1,"enzyme activity, inhibitor",1 µM,remaining activity,85.1%
CSc1cccnc1N1CCN(Cc2nc3ccccc3[nH]2)CC1,"binding, competition with immobilised ligand",1 µM,remaining binding,100%
COc1cc(Cl)c(C(=O)N[C@@H](CN[C@H]2CC[C@@H](N)CC2)Cc2ccc(C#N)cc2)cc1-c1ccc(CN[C@H](C)c2ccc(C)cc2)o1,"enzyme activity, inhibitor",1 µM,remaining activity,116%
